≈ marks a conversion by molar mass, not a printed value.
Assays:
Candida albicans [1] = experiment: Antifungal activity against drug resistant Candida albicans DF2672R after 24 hrs by two fold serial dilution method; assay type: functional
How it was run: (§1)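 Candida grown on Sabouraud dextrose agar at 35 °C for 24 h, adjusted to ~5×10^3 CFU/mL. Two-fold dilutions from 100 to 0.78 μg/mL in Sabouraud dextrose broth, incubated at 35 °C for 24 h. MIC is the lowest concentration inhibiting growth by eye and by OD600. CLSI-based with minor modifications.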

[2] = Selectivity index, ratio of HC50 for New Zealand white rabbit RBC to MIC for Candida albicans ATCC 10231
Candida albicans [3] = experiment: Antifungal activity against Candida albicans ATCC 10231 after 24 hrs by two fold serial dilution method; assay type: functional; conditions: ATCC 10231, 24 h; how it was run: as §1
[4] = Dissociation constant, pKa of compound; assay type: physicochemical
Candida albicans [5] = experiment: Antifungal activity against Candida albicans ATCC24433 after 24 hrs by two fold serial dilution method; assay type: functional; conditions: ATCC24433, 24 h; how it was run: as §1
Candida albicans [6] = experiment: Antifungal activity against Candida albicans ATCC11651 after 24 hrs by two fold serial dilution method; assay type: functional; conditions: ATCC11651, 24 h; how it was run: as §1
Candida albicans [7] = experiment: Antifungal activity against Candida albicans DF1976R after 24 hrs by two fold serial dilution method; assay type: functional; how it was run: as §1
Candida albicans [8] = experiment: Antifungal activity against Candida albicans ATCC90028 after 24 hrs by two fold serial dilution method; assay type: functional; conditions: ATCC90028, 24 h; how it was run: as §1
Bacillus cereus = experiment: Antibacterial activity against Bacillus cereus ATCC11778 by two fold serial dilution method; assay type: functional
How it was run: (§2)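 Broth microdilution (CLSI, minor modifications) in Sabouraud dextrose, Mueller−Hinton or RPMI 1640 broth; two-fold serial dilutions of compound from stock to final 100 to 0.78 μg/mL. MIC taken as lowest concentration giving no visible growth.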

Staphylococcus aureus [9] = experiment: Antibacterial activity against methicillin resistant Staphylococcus aureus DM9808R by two fold serial dilution method; assay type: functional
How it was run: (§3)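 Broth microdilution per CLSI guidelines with minor modifications, run in Mueller−Hinton broth; MIC is the lowest concentration giving no visible growth.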

Staphylococcus aureus [10] = experiment: Antibacterial activity against Staphylococcus aureus DM4001R by two fold serial dilution method; assay type: functional; how it was run: as §2
Pseudomonas aeruginosa = experiment: Antibacterial activity against Pseudomonas aeruginosa DM23155 by two fold serial dilution method; assay type: functional; how it was run: as §2
Staphylococcus aureus [11] = experiment: Antibacterial activity against methicillin resistant Staphylococcus aureus DM21455 by two fold serial dilution method; assay type: functional; how it was run: as §3
Klebsiella pneumoniae = experiment: Antibacterial activity against Klebsiella pneumoniae DM4299 by two fold serial dilution method; assay type: functional; how it was run: as §2

Compound | MIC (Candida albicans [1]) [µg/mL] | Selectivity Index [2] | MIC (Candida albicans [3]) [µg/mL] | also measured
CCCCCCNCC(O)COc1cc2oc3cc(OCC(O)CNCCCCCC)c(OC)c(CC=C(C)C)c3c(=O)c2c(O)c1CC=C(C)C (configuration not stated) | 12.5 (≈ 17.2 µM) | 27.5 | 12.5 (≈ 17.2 µM) | –
C[C@@H]1[C@H](O)[C@@H](C)/C=C/C=C/C=C/C=C/C=C/C=C/C=C/[C@H](O[C@@H]2O[C@H](C)[C@@H](O)[C@H](N)[C@@H]2O)C[C@@H]2O[C@](O)(C[C@@H](O)C[C@@H](O)[C@H](O)CC[C@@H](O)C[C@@H](O)CC(=O)O[C@H]1C)C[C@H](O)[C@H]2C(=O)O [AMPHOTERICIN B] | 0.2 (≈ 0.216 µM) | – | – | –
COc1c(OCC(O)CNC(CO)(CO)CO)cc2oc3cc(OCC(O)CNC(CO)(CO)CO)c(CC=C(C)C)c(O)c3c(=O)c2c1CC=C(C)C (configuration not stated) | 6.25 (≈ 8.17 µM) | 3.9 | 6.25 (≈ 8.17 µM) | –
CCCNCC(O)COc1cc2oc3cc(OCC(O)CNCCC)c(OC)c(CC=C(C)C)c3c(=O)c2c(O)c1CC=C(C)C (configuration not stated) | 6.25 (≈ 9.75 µM) | 11.6 | 6.25 (≈ 9.75 µM) | –
CN(C/C=C/C#CC(C)(C)C)Cc1cccc2ccccc12 [TERBINAFINE] | 3.13 (≈ 10.7 µM) | – | – | –
CCC(C)n1ncn(-c2ccc(N3CCN(c4ccc(OCC5COC(Cn6cncn6)(c6ccc(Cl)cc6Cl)O5)cc4)CC3)cc2)c1=O (configuration not stated) [ITRACONAZOLE] | 6.25 (≈ 8.86 µM) | – | – | –
COc1c(O)cc2oc3cc(O)c(CC=C(C)C)c(O)c3c(=O)c2c1CC=C(C)C [MANGOSTIN] | > 50 | < 0.2 | > 50 | –
COc1c(OCC(O)CNCCN)cc2oc3cc(OCC(O)CNCCN)c(CC=C(C)C)c(O)c3c(=O)c2c1CC=C(C)C (configuration not stated) | 12.5 (≈ 19.4 µM) | 2.4 to 4.8 | 6.25 (≈ 9.72 µM) | –
COc1c(OCC(O)CN2CCOCC2)cc2oc3cc(OCC(O)CN4CCOCC4)c(CC=C(C)C)c(O)c3c(=O)c2c1CC=C(C)C (configuration not stated) | 6.25 (≈ 8.97 µM) | > 64 | 6.25 (≈ 8.97 µM) | –
CCCCCCCCNCC(O)COc1cc2oc3cc(OCC(O)CNCCCCCCCC)c(OC)c(CC=C(C)C)c3c(=O)c2c(O)c1CC=C(C)C (configuration not stated) | > 50 | – | > 50 | –
COc1c(OCC(O)CN2CCCCC2)cc2oc3cc(OCC(O)CN4CCCCC4)c(CC=C(C)C)c(O)c3c(=O)c2c1CC=C(C)C (configuration not stated) | 6.25 (≈ 9.02 µM) | 5.1 | 6.25 (≈ 9.02 µM) | pKa [4]: 11.2
COc1c(OCC(O)CNCc2ccc(F)cc2)cc2oc3cc(OCC(O)CNCc4ccc(F)cc4)c(CC=C(C)C)c(O)c3c(=O)c2c1CC=C(C)C (configuration not stated) | 6.25 (≈ 8.09 µM) | > 64 | 6.25 (≈ 8.09 µM) | –
COc1c(OCC(=O)N[C@@H](CCCNC(=N)N)C(=O)OC(C)(C)C)cc2oc3cc(OCC(=O)N[C@@H](CCCNC(=N)N)C(=O)OC(C)(C)C)c(CC=C(C)C)c(O)c3c(=O)c2c1CC=C(C)C | 6.25 (≈ 6.57 µM) | 6.3 to 12.6 | 12.5 (≈ 13.1 µM) | –
CC[C@@H]([C@H](C)O)n1ncn(-c2ccc(N3CCN(c4ccc(OC[C@@H]5CO[C@@](Cn6cncn6)(c6ccc(F)cc6F)C5)cc4)CC3)cc2)c1=O [POSACONAZOLE] | 12.5 (≈ 17.8 µM) | – | – | –
COc1c(OCC(O)CN(C)Cc2ccccc2)cc2oc3cc(OCC(O)CN(C)Cc4ccccc4)c(CC=C(C)C)c(O)c3c(=O)c2c1CC=C(C)C (configuration not stated) | 6.25 (≈ 8.17 µM) | > 32 | 12.5 (≈ 16.3 µM) | –
COc1c(OCC2CO2)cc2oc3cc(OCC4CO4)c(CC=C(C)C)c(O)c3c(=O)c2c1CC=C(C)C (configuration not stated) | > 50 | – | > 50 | –
CCCC[N+](C)(CCCC)CC(O)COc1cc2oc3cc(OCC(O)C[N+](C)(CCCC)CCCC)c(OC)c(CC=C(C)C)c3c(=O)c2c(O)c1CC=C(C)C.[I-].[I-] (configuration not stated) | 6.25 | 5.3 | 6.25 | –
COc1c(OCC(O)CNCCNCCN)cc2oc3cc(OCC(O)CNCCNCCN)c(CC=C(C)C)c(O)c3c(=O)c2c1CC=C(C)C (configuration not stated) | 12.5 (≈ 17.1 µM) | 13.2 to 26.4 | 6.25 (≈ 8.57 µM) | –

Compound | MIC (Candida albicans [1]) [µg/mL] | Selectivity Index [2] | MIC (Candida albicans [3]) [µg/mL] | also measured
COc1c(OCC(=O)N[C@@H](CCCNC(=N)N)C(N)=O)cc2oc3cc(OCC(=O)N[C@@H](CCCNC(=N)N)C(N)=O)c(CC=C(C)C)c(O)c3c(=O)c2c1CC=C(C)C | 6.25 (≈ 7.47 µM) | 20.5 | 6.25 (≈ 7.47 µM) | –
COc1c(OCC(O)CNCCNCCNCCN)cc2oc3cc(OCC(O)CNCCNCCNCCN)c(CC=C(C)C)c(O)c3c(=O)c2c1CC=C(C)C (configuration not stated) | 25 (≈ 30.7 µM) | 14.9 to 29.8 | 12.5 (≈ 15.3 µM) | –
COc1c(OCC(O)Cn2ccnc2)cc2oc3cc(OCC(O)Cn4ccnc4)c(CC=C(C)C)c(O)c3c(=O)c2c1CC=C(C)C (configuration not stated) | 12.5 (≈ 19 µM) | > 32 | 12.5 (≈ 19 µM) | –
Clc1ccc(COC(Cn2ccnc2)c2ccc(Cl)cc2Cl)c(Cl)c1 (configuration not stated) [MICONAZOLE] | 0.39 (≈ 0.937 µM) | – | – | –
COc1c(OCC(O)C[N+](C)(C)C)cc2oc3cc(OCC(O)C[N+](C)(C)C)c(CC=C(C)C)c(O)c3c(=O)c2c1CC=C(C)C.[I-].[I-] (configuration not stated) | 12.5 | 2.9 | 12.5 | –
COC(=O)[C@H](CCCNC(=N)N)NC(=O)[C@H](CCCNC(=N)N)NC(=O)COc1cc2oc3cc(OCC(=O)N[C@@H](CCCNC(=N)N)C(=O)N[C@@H](CCCNC(=N)N)C(=O)OC)c(OC)c(CC=C(C)C)c3c(=O)c2c(O)c1CC=C(C)C | 12.5 (≈ 10.6 µM) | 22.2 to 44.4 | 6.25 (≈ 5.3 µM) | –
CCCCCCN(CCCCCC)CC(O)COc1cc2oc3cc(OCC(O)CN(CCCCCC)CCCCCC)c(OC)c(CC=C(C)C)c3c(=O)c2c(O)c1CC=C(C)C (configuration not stated) | 12.5 (≈ 14 µM) | > 32 | 12.5 (≈ 14 µM) | –
COc1c(OCC(O)CN(C)C)cc2oc3cc(OCC(O)CN(C)C)c(CC=C(C)C)c(O)c3c(=O)c2c1CC=C(C)C (configuration not stated) | 6.25 (≈ 10.2 µM) | 4.8 | 6.25 (≈ 10.2 µM) | –
COc1c(OCC(O)CNCCNC(=N)N)cc2oc3cc(OCC(O)CNC(=N)N)c(CC=C(C)C)c(O)c3c(=O)c2c1CC=C(C)C (configuration not stated) | 6.25 (≈ 9.14 µM) | 8.6 | 6.25 (≈ 9.14 µM) | –
COc1c(OCC(O)CNC2CCCCCCC2)cc2oc3cc(OCC(O)CNC4CCCCCCC4)c(CC=C(C)C)c(O)c3c(=O)c2c1CC=C(C)C (configuration not stated) | 6.25 (≈ 8.04 µM) | 29.7 | 6.25 (≈ 8.04 µM) | –
COc1c(OCC(O)CN)cc2oc3cc(OCC(O)CN)c(CC=C(C)C)c(O)c3c(=O)c2c1CC=C(C)C (configuration not stated) | 6.25 (≈ 11.2 µM) | 7.9 | 6.25 (≈ 11.2 µM) | pKa [4]: 10.5
CCCCN(C)CC(O)COc1cc2oc3cc(OCC(O)CN(C)CCCC)c(OC)c(CC=C(C)C)c3c(=O)c2c(O)c1CC=C(C)C (configuration not stated) | 3.13 (≈ 4.49 µM) | 15.5 | 3.13 (≈ 4.49 µM) | MIC (Candida albicans [5]): 6.25 µg/mL (≈ 8.97 µM); MIC (Candida albicans [6]): 6.25 µg/mL (≈ 8.97 µM); MIC (Candida albicans [7]): 3.13 µg/mL (≈ 4.49 µM); MIC (Candida albicans [8]): 3.13 µg/mL (≈ 4.49 µM)
COc1c(OCC(O)CN2CCCC2)cc2oc3cc(OCC(O)CN4CCCC4)c(CC=C(C)C)c(O)c3c(=O)c2c1CC=C(C)C (configuration not stated) | 6.25 (≈ 9.4 µM) | 4.2 | 6.25 (≈ 9.4 µM) | pKa [4]: 11.3
CCN(CC)CC(O)COc1cc2oc3cc(OCC(O)CN(CC)CC)c(OC)c(CC=C(C)C)c3c(=O)c2c(O)c1CC=C(C)C (configuration not stated) | 6.25 (≈ 9.34 µM) | 5.6 | 6.25 (≈ 9.34 µM) | MIC (Bacillus cereus): 1.56 to 3.13 µg/mL (≈ 2.33 to 4.68 µM); MIC (Staphylococcus aureus [9]): 1.56 to 3.13 µg/mL (≈ 2.33 to 4.68 µM); MIC (Staphylococcus aureus [10]): 1.56 to 3.13 µg/mL (≈ 2.33 to 4.68 µM); MIC (Pseudomonas aeruginosa): 25 to 50 µg/mL (≈ 37.4 to 74.8 µM); MIC (Staphylococcus aureus [11]): 1.56 to 3.13 µg/mL (≈ 2.33 to 4.68 µM); MIC (Klebsiella pneumoniae): 25 to 50 µg/mL (≈ 37.4 to 74.8 µM)
CC[N+](C)(CC)CC(O)COc1cc2oc3cc(OCC(O)C[N+](C)(CC)CC)c(OC)c(CC=C(C)C)c3c(=O)c2c(O)c1CC=C(C)C.[I-].[I-] (configuration not stated) | 6.25 | 2.9 to 5.7 | 12.5 | –
COC(=O)[C@H](CCCNC(=N)N)NC(=O)COc1cc2oc3cc(OCC(=O)N[C@@H](CCCNC(=N)N)C(=O)OC)c(OC)c(CC=C(C)C)c3c(=O)c2c(O)c1CC=C(C)C | 6.25 (≈ 7.21 µM) | 37.1 | 6.25 (≈ 7.21 µM) | –
COc1c(OCC(O)CN2CCNCC2)cc2oc3cc(OCC(O)CN4CCNCC4)c(CC=C(C)C)c(O)c3c(=O)c2c1CC=C(C)C (configuration not stated) | 12.5 (≈ 18 µM) | 2.6 | 12.5 (≈ 18 µM) | pKa [4]: 9.55
